From PMC3227540 (Science translational medicine, 2011)
Read-outs that look alike come from different tables or passages of the source.

Legend:
[1] = system: AC16 cells; test: Inhibition of V122I TTR cytotoxicity towards AC16 cells; format: cell-based, human; settings: TTR and ligands 8 μM
[2] = system: IMR-32 cells; test: Inhibition of WT-TTR cytotoxicity towards IMR-32 neuroblastoma cells; format: cell-based, human; settings: fig. S8B
[3] = target: serum TTR (Homo sapiens, UniProt P02766); test: Stabilization of human serum TTR against acid-mediated denaturation; format: biochemical; settings: 50 μM compound, acid treatment 72 hours
[4] = target: human wild type TTR (Homo sapiens, UniProt P02766); test: Isothermal titration calorimetry; settings: two-site binding model; for Kd: ITC
[5] = target: T1, TTR (Homo sapiens, UniProt P02766); test: Surface plasmon resonance; format: binding; settings: SPR
[6] = target: T1, TTR; test: Acid-mediated TTR amyloidogenesis; format: biochemical; settings: kinetic aggregation assay over 5 days, TTR 3.6 μM, ligand 3.0 μM
[7] = target: T1, TTR; test: Fluorescence polarization; settings: competitive displacement of probe 1, apparent binding constant
Procedure, shortened: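 Competitive displacement of the fluorescent probe from the TTR thyroxine-binding pocket under physiological conditions. The test compound is titrated from 0.01 to 50 μM, and fluorescence polarization is read at excitation 485 nm and emission 525 nm. The dose-dependent drop in polarization is fitted to give the apparent binding constant, Kapp. Run in triplicate; SD reported.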

[8] = target: COX-1 (Homo sapiens, UniProt P23219); test: COX-1 enzymatic inhibition; format: biochemical; settings: read-out: COX-1 inhibition
Sequence of COX-1 (P23219 24-599): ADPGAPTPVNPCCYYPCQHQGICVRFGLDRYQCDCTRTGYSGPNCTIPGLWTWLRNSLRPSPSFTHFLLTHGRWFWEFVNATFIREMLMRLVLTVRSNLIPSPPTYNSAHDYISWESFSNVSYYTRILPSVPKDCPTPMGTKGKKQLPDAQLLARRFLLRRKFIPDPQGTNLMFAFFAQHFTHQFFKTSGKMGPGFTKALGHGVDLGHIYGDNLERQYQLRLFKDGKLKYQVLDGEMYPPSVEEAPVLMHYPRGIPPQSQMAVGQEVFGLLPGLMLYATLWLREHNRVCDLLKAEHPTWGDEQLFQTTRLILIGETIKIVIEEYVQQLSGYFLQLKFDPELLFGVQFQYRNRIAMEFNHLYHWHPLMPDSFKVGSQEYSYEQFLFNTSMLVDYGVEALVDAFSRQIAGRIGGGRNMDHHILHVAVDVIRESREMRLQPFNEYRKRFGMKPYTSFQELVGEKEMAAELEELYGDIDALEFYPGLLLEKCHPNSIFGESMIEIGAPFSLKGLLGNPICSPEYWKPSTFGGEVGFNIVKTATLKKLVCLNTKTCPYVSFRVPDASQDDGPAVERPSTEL

| Kapp [7] | fold lower target residence time than ligand 7 [5] | inhibition at 10 µM [8] | SMILES | Rescue of AC16 cell viability from V122I TTR proteotoxicity (in words) [1] | Performance against WT-TTR toxicity in IMR-32 cells (in words) [2] | % tetramer at 72 hrs (of tetramer present at 0 hours) [3] | Kd ([4]; read-out: Kd1, first site) | Kd ([4]; read-out: Kd2, second site) | ITC binding affinity (in words) [4] | koff, fold faster than ligand 7 [5] | Fibril formation at substoichiometric ligand (in words) [6] |
| --- | --- | --- | --- | --- | --- | --- | --- | --- | --- | --- | --- |
|  |  |  | O=[N+]([O-])c1cc(O)c(O)c([N+](=O)[O-])c1 [3,5-dinitrocatechol] | performed poorly | performed poorly | 37.6% |  |  |  |  |  |
|  |  |  | O=C(c1cc(O)c(O)c([N+](=O)[O-])c1)c1ccccc1F [Ro 41-0960] | completely rescued |  |  | 15 nM | 2000 nM | low nanomolar affinity | ~ 5 x | dramatically slowed fibril formation |
| 4.66 µM | ~40 x |  | O=C(O)Cc1ccccc1Nc1c(Cl)cccc1Cl [diclofenac] |  |  |  |  |  |  |  |  |
|  | ~ 20 x | 94% | O=C(O)c1cccnc1Nc1cccc(C(F)(F)F)c1 [niflumic acid] | performed poorly | performed poorly | 11.5% |  |  |  |  |  |
